In ChEMBL document CHEMBL3352032, “Antiplasmodial activity of new 4-aminoquinoline derivatives against chloroquine resistant strain” (Bioorg Med Chem, 2014):

Tests used:
Plasmodium falciparum [1] = experiment: Antiplasmodial activity against chloroquine-resistant Plasmodium falciparum K1 after 72 hrs by SYBR Green-1 staining-based fluorescence assay; type: functional, organism-based; conditions: K1, 72 h
Summary of the method: (§1)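 Compounds were dissolved in DMSO as 10 mM stocks and two-fold serially diluted. Dilutions were incubated with a 1.0% parasitized cell suspension at 0.8% parasitemia, using an asynchronous culture with more than 80% ring stages. Incubation was 72 h at 37 °C in 5% CO2/air. Lysis buffer with 2x SYBR Green-1 was then added for 1 h at 37 °C, and fluorescence (RFU) was read at 485±20 nm.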

[2] = Selectivity index, ratio of CC50 for African green monkey Vero cells to IC50 for Plasmodium falciparum; type: functional
Summary of the method: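 Vero cells exposed to compound dilutions for 72 h; cytotoxicity read by MTT, CC50 by nonlinear regression of dose-response curves. Antiplasmodial IC50 from P. falciparum asynchronous culture (>80% rings, 0.8% parasitemia, 1% hematocrit suspension), twofold serial dilutions, 72 h at 37 °C, 5% CO2, SYBR Green I fluorescence. SI = CC50/IC50.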

[3] = Inhibition of beta-hematin formation assessed as inhibition of hemozoin formation by UV spectrophotometry; type: physicochemical
Summary of the method: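 β-Hematin polymerization induced by 1-oleoyl-rac-glycerol, read at 405 nm by UV spectrophotometry. Triplicate values expressed as percent inhibition relative to drug-free hemozoin formation. IC50 in millimolar equivalents of compound relative to hemin, from sigmoidal dose-response non-linear regression. Means ± SD from at least three experiments in duplicate.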

Plasmodium falciparum [4] = experiment: Resistance index, ratio of IC50 for chloroquine-resistant Plasmodium falciparum K1 to IC50 for chloroquine-sensitive Plasmodium falciparum 3D7; type: functional
Summary of the method: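 The index is the IC50 against K1 divided by the IC50 against 3D7. Both IC50s come from the 72 h SYBR Green-1 fluorescence assay: two-fold serial dilutions from 10 mM DMSO stocks, 1.0% parasitized cells at 0.8% parasitemia (>80% rings), 37 °C, 5% CO2.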

Plasmodium falciparum [5] = experiment: Antiplasmodial activity against chloroquine-sensitive Plasmodium falciparum 3D7 after 72 hrs by SYBR Green-1 staining-based fluorescence assay; type: functional, organism-based; conditions: 3D7, 72 h; summary of the method: as §1
[6] = Association constant, log K of the compound in aqueous DMSO at pH 7.5 assessed as complex formation by UV spectrophotometry; type: physicochemical; conditions: buffer
Summary of the method: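 Spectrophotometric titration of hematin with compound in 40% aqueous DMSO, 20 mM HEPES, pH 7.5, 25 °C; hematin monomeric under these conditions. Association constant fitted for 1:1 compound:hematin complex. Means ± SD from at least three experiments in duplicate.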

Row | SMILES | IC50 (Plasmodium falciparum [1]) [nM] | Ratio CC50/IC50 [2] | IC50 [3] [mMequiv] | inhibition (INH) [3] | Ratio IC50 (Plasmodium falciparum [4]) | IC50 (Plasmodium falciparum [5]) [nM] | log K [6]
1 | CC[C@H](C)[C@H](NC(=O)OC(C)(C)C)C(=O)C=[N+]=[N-] | 168 | – | – | – | – | – | –
2 | CC[C@H](C)[C@@H](CC(=O)N1CCN(C)CC1)Nc1ccnc2cc(Cl)ccc12 | 168 | 7613 | 0.2197 | Dose-dependent effect | 5.08 | 33 | 6.26
3 | C[C@H](Nc1ccnc2cc(Cl)ccc12)C(=O)NCCN1CCCCC1 | > 500 | 3025 | 0.2166 | Dose-dependent effect | >7.8 | 64.1 | 5.73
4 | CCN(CC)CCCC(C)Nc1ccnc2cc(Cl)ccc12 (centres undefined) [CHLOROQUINE] | – | – | 0.17 | – | – | – | 5.52
5 | CN1CCN(C(=O)CC[C@H](Cc2ccccc2)Nc2ccnc3cc(Cl)ccc23)CC1 | 71.2 | 11350 | 0.1961 | Dose-dependent effect | 6.18 | 11.5 | 5.32
6 | CSCC[C@H](Nc1ccnc2cc(Cl)ccc12)C(=O)N1CCN(C)CC1 | 129 | 3821 | 0.3595 | Dose-dependent effect | 2.2 | 58.4 | 5.04
7 | CC(C)[C@H](CC(=O)N1CCN(C)CC1)Nc1ccnc2cc(Cl)ccc12 | 324 | 6045 | 0.2286 | Dose-dependent effect | 7.33 | 44.1 | 5.33
8 | CN1CCN(C(=O)[C@H](Cc2ccccc2)Nc2ccnc3cc(Cl)ccc23)CC1 | 116 | 429 | 0.6619 | Dose-dependent effect | 1.06 | 109 | 5.11
9 | C[C@H](O)[C@H](Nc1ccnc2cc(Cl)ccc12)C(=O)N1CCN(C)CC1 | > 1380 | 1934 | 0.3837 | Dose-dependent effect | >9.67 | 142 | 6.07
10 | CCN(CC)CCCNC(=O)[C@H](C)Nc1ccnc2cc(Cl)ccc12 | > 500 | 2585 | 0.2145 | Dose-dependent effect | >6.05 | 82.6 | 5.27
11 | CN1CCN(C(=O)CCNc2ccnc3cc(Cl)ccc23)CC1 | 398 | 6472 | 0.3293 | Dose-dependent effect | 11.1 | 35.9 | 6.43
12 | CN1CCN(C(=O)[C@H](Cc2c[nH]c3ccccc23)Nc2ccnc3cc(Cl)ccc23)CC1 | 262 | 392 | 0.3302 | Dose-dependent effect | 1.17 | 223 | 6.36
13 | CC[C@H](C)[C@H](Nc1ccnc2cc(Cl)ccc12)C(=O)N1CCN(C)CC1 | 365 | 2188 | 0.2295 | Dose-dependent effect | 4.34 | 83.8 | 5.72
14 | CN1CCN(C(=O)[C@H](CO)Nc2ccnc3cc(Cl)ccc23)CC1 | 925 | 1976 | 0.3604 | Dose-dependent effect | 7.96 | 116 | 5.68
15 | CN1CCN(C(=O)CCCNc2ccnc3cc(Cl)ccc23)CC1 | 781 | 4432 | 0.2023 | Dose-dependent effect | 11.99 | 65.1 | 6.52
16 | CN1CCN(C(=O)C[C@H](Cc2ccccc2)Nc2ccnc3cc(Cl)ccc23)CC1 | 55.3 | 5846 | 0.1739 | Dose-dependent effect | 2.87 | 19.2 | 5.8
17 | C[C@H](Nc1ccnc2cc(Cl)ccc12)C(=O)NCCCN(C)C | > 500 | 2606 | 0.176 | Dose-dependent effect | >3.51 | 142 | 5.34
18 | CC(C)(C)OC(=O)N[C@@H](Cc1ccccc1)C(=O)C=[N+]=[N-] | 55.3 | – | – | – | – | – | –
19 | C[C@H](Nc1ccnc2cc(Cl)ccc12)C(=O)N1CCN(C)CC1 | 207 | 2900 | 0.1677 | Dose-dependent effect | 2.79 | 73.8 | 5.36
20 | CC(C)C[C@H](Nc1ccnc2cc(Cl)ccc12)C(=O)N1CCN(C)CC1 | 147 | 905 | 0.2283 | Dose-dependent effect | 2.44 | 60.2 | 5.38
21 | CC(C)[C@H](Nc1ccnc2cc(Cl)ccc12)C(=O)N1CCN(C)CC1 | 599 | 1023 | 0.2349 | Dose-dependent effect | 2.21 | 271 | 6.39
22 | C[C@H](Nc1ccnc2cc(Cl)ccc12)C(=O)N1CCN(c2ccccc2)CC1 | > 500 | – | 0.2082 | Dose-dependent effect | – | > 500 | 5.94
23 | CN1CCN(C(=O)CNc2ccnc3cc(Cl)ccc23)CC1 | 177 | 1566 | 0.1915 | Dose-dependent effect | 1.18 | 149 | 7.34
24 | CCN(CC)CCNC(=O)[C@H](C)Nc1ccnc2cc(Cl)ccc12 | > 500 | 5834 | 0.1531 | Dose-dependent effect | >14.13 | 35.4 | 6.03
